Measurements reported in ChEMBL document CHEMBL1687827, “Profiling the Aspergillus fumigatus proteome in response to caspofungin” (2011).
Active and inactive are the calls of the source. The rule behind the calls is not given here.

How the values were obtained:
[1] = system: Aspergillus fumigatus; test: Induction of change in cytosolic small ribosomal subunit S15, putative protein level in iTRAQ114 labelled secreted fraction of drug-susceptible Aspergillus fumigatus KU80 delta-akuB at 0.12 ug/ml after 24 hrs in YPD medium by MS (MS/MS) analysis relative to control; assay type: functional
In short: (§1)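 Conidia at 1 × 10⁵/ml grown shaking at 37°C in YPD with or without 0.12 μg/ml caspofungin; mycelia filtered at 24 or 48 h. Secreted fraction taken from the filtrate; cell wall/plasma membrane pellet recovered after French-press lysis and a 5,000 × g spin. Proteins trypsin-digested and iTRAQ-labelled, drug vs no-drug channels at each time, then 2D LC-MS/MS. Protein ratio is the median of ratios from uniquely assigned peptides after median normalization.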

[2] = system: Aspergillus fumigatus; test: Induction of change in tripeptidyl-peptidase (TppA), putative protein level in iTRAQ-116 labelled secreted fraction of drug-susceptible Aspergillus fumigatus KU80 delta-akuB at 0.12 ug/ml after 48 hrs in YPD medium by MS (MS/MS) analysis relative to control; assay type: functional
In short: (§2)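 Conidia (1 × 10⁵/ml) grown in YPD, 37°C, 225 rpm, ± 0.12 μg/ml caspofungin; filtrate taken as secreted fraction, French-press lysate 5,000 × g pellet as cell wall/plasma membrane. Trypsin digests 8-plex iTRAQ-labelled (drug-free channels as references), pooled, 2D-chromatography, MS/MS. Median-normalized; protein ratio = median of unique-peptide ratios, log2 normalized.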

[3] = system: Aspergillus fumigatus; test: Induction of change in sur7 protein, putative gene expression in drug-susceptible Aspergillus fumigatus KU80 delta-akuB at 0.12 ug/ml after 24 hrs in YPD medium by microarray analysis relative to control; assay type: functional
In short: (§3)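 Mycelia grown from 1 × 10⁵ conidia/ml in YPD at 37°C, 225 rpm, with or without 0.12 μg/ml caspofungin. Total RNA extracted, DNase-treated; 2 μg labelled per TIGR SOP M007 for whole-genome array hybridization. Three independent experiments with dye flip (6 replicates); >2-fold change deemed significant.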

[4] = system: Aspergillus fumigatus; test: Induction of change in ribosomal protein L27a protein level in iTRAQ114 labelled cell wall fraction of drug-susceptible Aspergillus fumigatus KU80 delta-akuB at 0.12 ug/ml after 24 hrs in YPD medium by MS (MS/MS) analysis relative to control; assay type: functional
[5] = system: Aspergillus fumigatus; test: Induction of change in 60s ribosomal protein yl6 protein level in iTRAQ114 labelled cell wall fraction of drug-susceptible Aspergillus fumigatus KU80 delta-akuB at 0.12 ug/ml after 24 hrs in YPD medium by MS (MS/MS) analysis relative to control; assay type: functional; in short: as §1
[6] = system: Aspergillus fumigatus; test: Induction of change in conserved hypothetical gene expression in drug-susceptible Aspergillus fumigatus KU80 delta-akuB at 0.12 ug/ml after 24 hrs in YPD medium by microarray analysis relative to control; assay type: functional
In short: (§4)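 Mycelia grown in YPD ± 0.12 μg/ml caspofungin (1 × 10⁵ conidia/ml, 37°C, shaking) and harvested at 24 or 48 h. Total RNA extracted, DNase-treated and quality-checked; 2 μg labelled per TIGR SOP M007 and hybridized to whole-genome arrays. Three independent experiments with dye flip (6 replicates); drug vs untreated fold change.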

[7] = system: Aspergillus fumigatus; test: Induction of change in L-PSP endoribonuclease family protein (Hmf1), putative gene expression in drug-susceptible Aspergillus fumigatus KU80 delta-akuB at 0.12 ug/ml after 48 hrs in YPD medium by microarray analysis relative to control; assay type: functional; in short: as §4
[8] = system: Aspergillus fumigatus; test: Induction of change in large subunit ribosomal protein L3 gene expression in drug-susceptible Aspergillus fumigatus KU80 delta-akuB at 0.12 ug/ml after 24 hrs in YPD medium by microarray analysis relative to control; assay type: functional; in short: as §3
[9] = system: Aspergillus fumigatus; test: Antifungal activity against drug-resistant Aspergillus fumigatus EMFR-S678P assessed as change in hyphal morphology by YPD medium; assay type: functional; settings: read-out: MEC
In short: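 CLSI M38-A2 broth microdilution, run in triplicate in RPMI or YPD medium as the line specifies. Caspofungin was dissolved in sterile water. The minimum effective concentration (MEC) was the lowest concentration giving a significant change in hyphal morphology visible to the eye.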

[10] = system: Aspergillus fumigatus; test: Induction of change in cytochrome c oxidase polypeptide vib protein level in iTRAQ-118 labelled cell wall fraction of drug-resistant Aspergillus fumigatus EMFR-S678P at 0.12 ug/ml after 24 hrs in YPD medium by MS (MS/MS) analysis relative to control; assay type: functional, organism-based
In short: (§5)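 Conidia at 1 × 10⁵/ml were grown at 37°C, shaking at 225 rpm, in YPD with or without 0.12 μg/ml caspofungin for 24 or 48 h. The culture filtrate was kept as the secreted fraction. Mycelia were lysed by French press in HEPES/glycerol/EDTA/PMSF/DTT buffer, and the 5,000 × g pellet was washed to give CW/PM. Proteins were reduced, alkylated and trypsin-digested at 37°C overnight, then iTRAQ-labelled and run by 2D LC-MS/MS. Ratios are the median of unique-peptide ratios, median-normalized, versus the no-drug control.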

[11] = system: Aspergillus fumigatus; test: Induction of change in BYS1 domain protein, putative protein level in iTRAQ-118 labelled cell wall fraction of drug-resistant Aspergillus fumigatus EMFR-S678P at 0.12 ug/ml after 24 hrs in YPD medium by MS (MS/MS) analysis relative to control; assay type: functional, organism-based; in short: as §5
[12] = system: Aspergillus fumigatus; test: Induction of change in alanine aminotransferase, putative protein level in iTRAQ-116 labelled secreted fraction of drug-resistant Aspergillus fumigatus EMFR-S678P at 0.12 ug/ml after 48 hrs in YPD medium by MS (MS/MS) analysis relative to control; assay type: functional, organism-based; in short: as §5
[13] = system: Aspergillus fumigatus; test: Induction of change in eukaryotic translation elongation factor 1 subunit Eef1-beta, putative protein level in iTRAQ-116 labelled secreted fraction of drug-resistant Aspergillus fumigatus EMFR-S678P at 0.12 ug/ml after 48 hrs in YPD medium by MS (MS/MS) analysis relative to control; assay type: functional; in short: as §5
[14] = system: Aspergillus fumigatus; test: Induction of change in cobalamin-independent methionine synthase MetH/D protein level in iTRAQ-116 labelled secreted fraction of drug-resistant Aspergillus fumigatus EMFR-S678P at 0.12 ug/ml after 48 hrs in YPD medium by MS (MS/MS) analysis relative to control; assay type: functional; in short: as §5
[15] = system: Aspergillus fumigatus; test: Induction of change in 40S ribosomal protein S3Ae protein level in iTRAQ114 labelled cell wall fraction of drug-susceptible Aspergillus fumigatus KU80 delta-akuB at 0.12 ug/ml after 24 hrs in YPD medium by MS (MS/MS) analysis relative to control; assay type: functional; in short: as §1
[16] = system: Aspergillus fumigatus; test: Induction of change in cytochrome c protein level in iTRAQ114 labelled secreted fraction of drug-susceptible Aspergillus fumigatus KU80 delta-akuB at 0.12 ug/ml after 24 hrs in YPD medium by MS (MS/MS) analysis relative to control; assay type: functional; in short: as §1
[17] = system: Aspergillus fumigatus; test: Induction of change in translation elongation factor eEF-3, putative protein level in iTRAQ-118 labelled cell wall fraction of drug-susceptible Aspergillus fumigatus KU80 delta-akuB at 0.12 ug/ml after 24 hrs in YPD medium by MS (MS/MS) analysis relative to control; assay type: functional; in short: as §2

CC[C@H](C)C[C@H](C)CCCCCCCCC(=O)N[C@H]1C[C@@H](O)[C@@H](NCCN)NC(=O)[C@@H]2[C@@H](O)CCN2C(=O)[C@H]([C@H](O)CCN)NC(=O)[C@H]([C@H](O)[C@@H](O)c2ccc(O)cc2)NC(=O)[C@@H]2C[C@@H](O)CN2C(=O)[C@H]([C@@H](C)O)NC1=O [CASPOFUNGIN]
fold change (FC) [1]: -1
fold change (FC) [2]: 3.2
fold change (FC) [3]: -5.2
fold change (FC) [4]: 1.9
fold change (FC) [5]: 1.6
fold change (FC) [6]: 15.2
fold change (FC) [7]: -2.3
fold change (FC) [8]: 3.5
minimal effective concentration [9]: > 16 µg/mL
Activity [10]: inactive
Activity [11]: inactive
Activity [12]: inactive
fold change (FC) [13]: -1.74
fold change (FC) [14]: -1.15
fold change (FC) [15]: 2.3
fold change (FC) [16]: -2.6
fold change (FC) [17]: 2.1
